The values that follow come from ChEMBL document CHEMBL4613300, “Pharmacophore-Based Virtual Screening for Identification of Negative Modulators of GLI1 as Potential Anticancer Agents” (ACS Med Chem Lett, 2020).

Active and inactive are the calls of the source. The calls are words filed in the database; no cut-off is given here.

The first assay has as its target T1, Zinc finger protein GLI1 (Mus musculus) (UniProt P47806).
T1 sequence (whole entry): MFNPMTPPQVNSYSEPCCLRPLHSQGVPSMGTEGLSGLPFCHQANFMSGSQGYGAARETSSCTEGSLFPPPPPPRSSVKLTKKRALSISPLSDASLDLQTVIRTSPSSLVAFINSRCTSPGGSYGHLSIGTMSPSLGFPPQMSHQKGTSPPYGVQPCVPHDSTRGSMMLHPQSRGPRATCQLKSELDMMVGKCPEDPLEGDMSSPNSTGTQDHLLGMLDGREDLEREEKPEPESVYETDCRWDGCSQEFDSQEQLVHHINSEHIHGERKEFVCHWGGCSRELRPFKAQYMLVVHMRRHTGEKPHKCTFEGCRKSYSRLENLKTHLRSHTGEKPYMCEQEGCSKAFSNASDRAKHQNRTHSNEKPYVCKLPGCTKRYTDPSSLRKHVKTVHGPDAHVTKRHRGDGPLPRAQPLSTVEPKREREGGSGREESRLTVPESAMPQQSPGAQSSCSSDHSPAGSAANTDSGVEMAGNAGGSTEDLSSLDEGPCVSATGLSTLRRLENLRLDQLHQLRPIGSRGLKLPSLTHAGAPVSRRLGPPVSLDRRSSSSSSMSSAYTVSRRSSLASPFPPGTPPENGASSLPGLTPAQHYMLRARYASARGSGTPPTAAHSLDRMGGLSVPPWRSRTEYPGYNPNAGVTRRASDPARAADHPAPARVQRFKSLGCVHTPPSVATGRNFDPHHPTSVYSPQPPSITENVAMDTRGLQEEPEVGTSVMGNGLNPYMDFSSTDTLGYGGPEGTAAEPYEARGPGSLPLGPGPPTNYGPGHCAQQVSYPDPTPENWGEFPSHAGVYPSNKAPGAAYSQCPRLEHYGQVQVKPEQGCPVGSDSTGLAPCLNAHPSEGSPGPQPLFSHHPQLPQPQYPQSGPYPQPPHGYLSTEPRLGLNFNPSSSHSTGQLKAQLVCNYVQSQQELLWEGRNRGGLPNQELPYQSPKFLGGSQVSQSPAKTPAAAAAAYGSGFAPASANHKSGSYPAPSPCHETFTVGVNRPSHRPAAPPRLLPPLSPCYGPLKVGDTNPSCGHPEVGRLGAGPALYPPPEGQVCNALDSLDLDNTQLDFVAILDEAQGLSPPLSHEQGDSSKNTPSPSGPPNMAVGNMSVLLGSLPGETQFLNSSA
The assay is described as follows: Inhibition of GLI1 transcriptional activity in HH-responsive mouse NIH3T3 cells assessed as reduction in SAG-induced luciferase activity at 5 uM incubated for 48 hrs by luciferase reporter gene assay relative to control.
Conditions: not given
Format: cell-based. The method, boiled down: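 HH-responsive NIH3T3 cells carrying a GLI-dependent firefly luciferase reporter with renilla control, treated 48 h with 100 nM SAG plus compound (5 μM). Firefly/renilla ratio normalised to SAG-only cells set at 100%, reported as percent inhibition.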
(Reporter assays use an easily measured gene product as a stand-in for the process of interest.)
`O=C(NC1CCCc2ccccc21)c1cnn2c(C(F)F)cc(C3CC3)nc12` (centres undefined): the inhibition is 54%.
Still for that read-out and setting: to `CCOC(=O)c1c(-c2ccccc2)csc1NC(NC(=O)c1cccc2ccccc12)C(Cl)(Cl)Cl` (centres undefined) belongs 7%.

A further assay relates to Daoy. The assay is described as follows: Antiproliferative activity against human DaOY cells assessed as reduction in cell viability incubated for 72 hrs by trypan blue or crystal violet staining based assay. It is filed as functional. Particulars: Homo sapiens, Daoy, 72 h; read-out: IC50.
For `O=C(NC1CCCc2ccccc21)c1cnn2c(C(F)F)cc(C3CC3)nc12` (centres undefined), the IC50 stood at 7.5 µM.

Still in this assay, the particulars now being: daoy.
For the molecule `CCOC(=O)c1c(-c2ccccc2)csc1NC(NC(=O)c1cccc(C)c1)C(Cl)(Cl)Cl` (centres undefined), the half-maximal inhibitory concentration (IC50) result is reported as “Not Active”.
On the same count and under the same terms, to `O=C(NC1CCOc2ccccc21)c1cnn2c(C(F)F)cc(C3CC3)nc12` (centres undefined) belongs “Not Active”; to `CCOC(=O)c1c(-c2ccccc2)csc1NC(NC(=O)c1ccccc1C)C(Cl)(Cl)Cl` (centres undefined), “Not Active”; to `CCOC(=O)c1c(-c2ccccc2)csc1NC(NC(=O)c1ccc(C)cc1)C(Cl)(Cl)Cl` (centres undefined), “Not Active”.
Same read-out and setting: then `CCOC(=O)c1c(-c2ccccc2)csc1NC(NC(=O)c1cccc2ccccc12)C(Cl)(Cl)Cl` (centres undefined), with “Not Active”.

The next assay has as its system A-375. Briefly: Antiproliferative activity against human A375 cells assessed as reduction in cell viability incubated for 72 hrs by trypan blue or crystal violet staining based assay. It is filed as functional. The settings on record: Homo sapiens, A-375, 72 h; read-out: IC50.
`O=C(NC1CCCc2ccccc21)c1cnn2c(C(F)F)cc(C3CC3)nc12` (centres undefined): the half-maximal inhibitory concentration (IC50) turned out to be 5 µM.

Still in this assay, the particulars now being: a-375.
For `CCOC(=O)c1c(-c2ccccc2)csc1NC(NC(=O)c1cccc(C)c1)C(Cl)(Cl)Cl` (centres undefined), the IC50 entry is listed as “Not Active”.
On the same count and under the same terms, then `O=C(NC1CCOc2ccccc21)c1cnn2c(C(F)F)cc(C3CC3)nc12` (centres undefined), with “Not Active”.
Turning to `CCOC(=O)c1c(-c2ccccc2)csc1NC(NC(=O)c1ccccc1C)C(Cl)(Cl)Cl` (centres undefined), the half-maximal inhibitory concentration (IC50) entry is given as “Not Active”.
Take `CCOC(=O)c1c(-c2ccccc2)csc1NC(NC(=O)c1ccc(C)cc1)C(Cl)(Cl)Cl` (centres undefined): the IC50 result was “Not Active”.
`CCOC(=O)c1c(-c2ccccc2)csc1NC(NC(=O)c1cccc2ccccc12)C(Cl)(Cl)Cl` (centres undefined): the IC50 result was “Not Active”.

The target in the next assay is T1, Zinc finger protein GLI1 (Mus musculus). Briefly: Inhibition of GLI1 transcriptional activity in HH-responsive mouse NIH3T3 cells assessed as reduction in GLI1 protein expression at 5 uM incubated for 48 hrs in presence of SAG by Western blot analysis. Format: cell-based.
Conditions: not given
The method, boiled down: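 Murine NIH3T3 cells given 100 nM SAG plus compound (5 μM) or DMSO for 48 h. Endogenous GLI1 protein measured by Western blot with HSP90 as loading control, band quantified against SAG-treated cells.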
For orientation: A western blot detects proteins with antibodies after separation by electrophoresis.
Take `O=C(NCc1ccc2c(c1)OCO2)c1cnn2c(C(F)F)cc(C3CC3)nc12`: the inhibition entry is “inactive”.
Same read-out and setting: then `O=C(NC1CCCCC1)c1cnn2c(C(F)F)cc(C3CC3)nc12`, with “inactive”.
Consider `CCOC(=O)c1c(-c2ccccc2)csc1NC(NC(=O)c1cccc(C)c1)C(Cl)(Cl)Cl` (centres undefined), for which the inhibition result was “inactive”.
Regarding `O=C(NCCc1ccccc1)c1cnn2c(C(F)F)cc(C3CC3)nc12`, the inhibition entry was “inactive”.
Same read-out and setting: then `O=C(NC1CCOc2ccccc21)c1cnn2c(C(F)F)cc(C3CC3)nc12` (centres undefined), with “inactive”; and `CCOC(=O)c1c(-c2ccccc2)csc1NC(NC(=O)c1ccccc1C)C(Cl)(Cl)Cl` (centres undefined), with “inactive”.
The same measure, in the same setting: to `O=C(c1cnn2c(C(F)F)cc(C3CC3)nc12)N(Cc1ccccc1)Cc1ccccc1` belongs “inactive”.
In the case of `CCOC(=O)c1c(-c2ccccc2)csc1NC(NC(=O)c1ccc(C)cc1)C(Cl)(Cl)Cl` (centres undefined), the inhibition entry was “inactive”.
Consider `O=C(NC1CCCc2ccccc21)c1cnn2c(C(F)F)cc(C3CC3)nc12` (centres undefined), for which the inhibition entry is “Active”.
Still for that read-out and setting: to `CCOC(=O)c1c(-c2ccccc2)csc1NC(NC(=O)c1cccc2ccccc12)C(Cl)(Cl)Cl` (centres undefined) belongs “inactive”.

As a reminder, the inhibition is the share of the control response that was lost under treatment. One may read the IC50 as the concentration that gives 50% inhibition.
